Experimental data gathered from unrelated publications.
Target: Tyrosine-protein kinase Lck (LCK, Homo sapiens, UniProt P06239)

Structure (SMILES)	test	setting	endpoint	result
Nc1ncc(-c2nc(N3CCOCC3)nc(N3CCOCC3)n2)c(C(F)F)n1	enzyme activity, inhibitor	10 µM	remaining activity	92%
Clc1ccc2c(C3CCN(CCc4c[nH]c5ccccc45)CC3)c[nH]c2c1	enzyme activity, inhibitor	10 µM	inhibition	66%
CC(C)(C)c1cc(C=C(C#N)C#N)cc(Br)c1O	enzyme activity, inhibitor	0.5 µM	remaining activity	87.8%
Cn1cncc1[C@](O)(COc1ccc(C#N)cc1-c1ccc(OC(F)(F)F)cc1)c1ccc(C#N)cc1	cell-free assay, competition with immobilised ligand	1 µM	remaining binding	82%
O=c1[nH]c2ccccc2n1C1CCN(Cc2ccc(-c3[nH]c4cc5ncnc5cc4nc3-c3ccccc3)cc2)CC1	enzyme activity, inhibitor	0.5 µM	remaining activity	98.2%
Cn1cc(-c2cc(F)cc(N3CCn4c(cc5c4CCCC5)C3=O)c2CO)cc(Nc2ccc(N3CCN(C4COC4)CC3)cn2)c1=O	enzyme activity, inhibitor	0.1 µM	inhibition	-1%
C#Cc1n[nH]c2c(-c3cn([C@@H](C)c4ccccn4)c(=O)[nH]c3=O)cc(F)cc12	enzyme activity, inhibitor	0.1 µM	inhibition	8.8%
N#CC1(c2ccccn2)CCN(Cc2cc(C(=O)O)c(=O)n3ccccc23)CC1	cell-free assay, competition with immobilised ligand	1 µM	remaining binding	97%
COc1ncccc1-c1cnn2ccc(N3CCN(C(=O)OC(C)C)CC3)nc12	binding, competition with immobilised ligand	1 µM	remaining binding	100%
Cc1nn(C)cc1-c1nc2c(N3CCN(Cc4ccc(Cl)cc4)CC3)c(Cl)cnc2[nH]1	binding, competition with immobilised ligand	1 µM	remaining binding	100%
C#Cc1n[nH]c2c(-c3cn([C@@H](C)c4ccccc4)c(=O)[nH]c3=O)cc(F)cc12	enzyme activity, inhibitor	0.1 µM	inhibition	10.5%
